Test results as given in ChEMBL document CHEMBL4513216, “Probing the Open Global Health Chemical Diversity Library for Multistage-Active Starting Points for Next-Generation Antimalarials” (ACS Infect Dis, 2020).

Assay: Toxicity liver stage against HepG2, at 10uM
Format: cell-based
Design: test concentration 10 uM, cell line HepG2-A16-CD81EGFP
Conditions: human, HepG2-A16-CD81EGFP cells; read-out: INHIBITION
Method in brief: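 Uninfected HepG2-A16-CD81EGFP cells, 3 × 10^3 per well, 1536-well, plated on prespotted compound at 10 μM final, parasite-free screening media added to match infected plates; puromycin 10 μM positive, DMSO 0.5% negative; run in parallel with 48 h PbLuc assay at 37 °C, 5% CO2; viability by CellTiter-Glo luminescence, normalized to controls.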

SMILES | cytotoxicity at 10 µM
CCN(Cc1noc(C)n1)C(=O)CC1C(=O)NCCN1CC(C)(C)C (stereo unspecified) | 2.78%
CN1CC2(CCN(Cc3cccc(C#N)c3)CC2)CC1=O | -0.145%
O=C(NCC1Cn2nnc(-c3ccsc3)c2CO1)c1ccc[nH]1 (stereo unspecified) | 2.28%
CN1CCC2(COCCN(Cc3cccc(C#N)c3)C2)C1 (stereo unspecified) | 0.0422%
CCOCc1nnc2n1CCN(Cc1c(C)noc1C)CC2 | -95.3%
COc1ccc(-c2noc(C(CC(C)C)N3CCCCC3=O)n2)cn1 (stereo unspecified) | -54.2%
CN(C)CCOc1ccccc1N1CCN(C(=O)C(C)(C)C#N)CC1 | 11.4%
CC1c2ncc(Cn3cncn3)n2CCN1CC1CCOCC1 (stereo unspecified) | 2.84%
COc1ccc(CC(=O)N2CC[C@@H]3CN(C)S(=O)(=O)[C@@H]3CC2)cc1 | 4.33%
CC1CN(c2ccc(CNC(=O)c3ccn(C)c(=O)c3)cn2)CCO1 (stereo unspecified) | 2.82%
c1cnc(N2CCOC3(COCCN(Cc4cc[nH]n4)C3)C2)nc1 (stereo unspecified) | 11.8%
CS(=O)(=O)N1CCOC2(CCN(c3nccs3)CC2)c2ccccc21 | 1.18%
Cc1ccc(C(=O)N2CCC3(CC2)c2ccccc2[C@@H](N)[C@@H]3O)c(=O)[nH]1 | -2.72%
CC(=O)N1Cc2ccccc2CC2(CCCCN2C)C1 (stereo unspecified) | 3.87%
CN(C)CC(=O)N1CCCC2(CCN(c3ccccc3)C2=O)C1 (stereo unspecified) | -1.24%
CCc1noc(C)c1C(=O)N1CCCC1Cn1cccn1 (stereo unspecified) | -3.04%
CCCc1cc(C(=O)N2Cc3cnc(C(C)(C)C)nc3C2)ccn1 | -0.807%
NC(Cc1nc(-c2ccccc2)no1)c1ccccc1 (stereo unspecified) | -5.08%
Cc1ncsc1CNc1ccn(Cc2ccccc2)n1 | 9.58%
CC(C)CC(NC(=O)c1ccco1)c1nnc2ccccn12 (stereo unspecified) | -6.21%
CCN1CCN(S(=O)(=O)c2cnc(NC(C)=O)s2)CC1 | 1.37%
Cn1ncnc1-c1ccnc(N2CCC(C(O)c3cccs3)CC2)n1 (stereo unspecified) | -39.2%
O=C(CCN1CCOC(C(F)(F)F)C1)NCc1ccc(Cl)cc1 (stereo unspecified) | -9.93%

SMILES | cytotoxicity at 10 µM
CCc1nc(CCNC(=O)NC2CC(=O)N(C(C)(C)C)C2)cs1 (stereo unspecified) | -1.51%
COCC(O)CN1CCC(=O)N(CC=C(C)C)Cc2ccccc21 (stereo unspecified) | 1.87%
COCCN1CC(Nc2nc(C3CCCC3)nc3c2cnn3C)CC1=O (stereo unspecified) | -1.18%
CCOc1ccc(S(=O)(=O)NCCc2ccc(N(C)C)cc2)cc1C | -6.48%
COc1ccccc1C(O)Cn1cc(C(=O)NCC2CC2)nn1 (stereo unspecified) | -2.62%
CC1(C2CCN(CCCC(=O)O)CC2)CN(Cc2ccccc2)C(=O)O1 (stereo unspecified) | -21.9%
CCc1nc(CNc2ccc(C(=O)N3CCSCC3)cc2C)no1 | -6.99%
CCc1noc(Cn2c(=O)c3c(C(F)(F)F)cc(C)nc3n2C)n1 | -3.44%
CC(C)(C)N1CC(C(=O)NCc2noc(Cc3ccccc3)n2)CC1=O (stereo unspecified) | 0.824%
Cn1ncc(Cl)c1C(=O)NCCN1CCC(O)(c2ccc(F)cc2)CC1 | 4.71%
CN(Cc1ccc(C#N)cc1)C(=O)c1ccnc(OC2CCC2)c1 | 7.59%
Cc1nc2[nH]cnc(NCCN3CCCC3)c-2n1 | -12%
Cn1nc(COCC2CC2)c2c1CN(CC1CC1)CC2 | 13.8%
CN(C)C(=O)c1nc2c(s1)CCN(C(=O)c1ccc(Cl)cc1)CC2 | -14.2%
CCN(CC1CCOC1)C(=O)c1ccccc1N1CCOCC1 (stereo unspecified) | -13.6%
Cc1cccc(OCCNC(=O)CN2CCCC2Cn2cccn2)c1 (stereo unspecified) | -9.46%
CCc1ncc(C(=O)N2CCOCC2CC(=O)c2ccccc2)s1 (stereo unspecified) | 2.58%
CC(=O)c1cccc(OCC(=O)NS(=O)(=O)c2ccc(C)s2)c1 | -8.29%
Cc1cc(C(=O)NCc2cccnc2N2CCCC(O)C2)[nH]n1 (stereo unspecified) | 4.52%
OCCNc1nc(NCc2cccnc2)nc2nccnc12 | -3.55%
COc1ccccc1COCC(O)CN(C)c1ccc(C)cc1C (stereo unspecified) | 9.6%
Cc1cnn(CC2CCCN2C(=O)c2cc(C)no2)c1 (stereo unspecified) | -0.194%
O=C(Cc1cccnc1)NC1CCCN(CCCc2ccccc2)C1 (stereo unspecified) | 11.5%

SMILES | cytotoxicity at 10 µM
COC(CNC(=O)CNC(=O)c1ccccc1)c1cccc(Cl)c1 (stereo unspecified) | 5.61%
O=C(CCC1CCCC1)N1C[C@@H]2CC[C@H]1CN(Cc1ccncc1)C2 | -3.76%
COc1ccccc1OCC(=O)NS(=O)(=O)c1ccc(Cl)cc1F | 2.28%
CC(C)CN1C[C@H]2CCN(C(=O)C3CCCO3)CC[C@H]2S1(=O)=O (stereo partly specified) | 19.3%
CCCc1ncc(C(=O)c2ccc(OC)cc2)n1C | 22.3%
COC1CC2(CCN(Cc3nccn3C)CC2)C1 | -133%
CC(C)CC(=O)N1CCC(c2nnc3n2CCCCC3)CC1 | -28%
Cc1ccc(C(NC(=O)CN2CCc3c(ncn3C)C2)C2CC2)cc1 (stereo unspecified) | -2.43%
CC(CO)CSc1ncnc2[nH]ncc12 (stereo unspecified) | -12.3%
c1cc2c(cc1-n1nc(C3CC3)nc1-c1csnn1)OCCO2 | 9.46%
Cc1ncccc1Oc1nccnc1C1CCN(S(C)(=O)=O)CC1 | -7.88%
CCn1cc(CN2CCC(CNC(C)=O)CC2)cc1C#N | -6.21%
CCCc1ccc2oc(C(=O)N3CCN(CCC(N)=O)CC3)c(C)c2c1 | 0.424%
CCN1CC(COc2ccccc2)Oc2ncccc2S1(=O)=O (stereo unspecified) | -0.947%
CC(CN1CCC(c2ccccc2)CC1)n1cnc2ccccc21 (stereo unspecified) | 15.5%
COc1ccc(CCC(=O)NCc2cc(C)on2)cc1 | -56.4%
COc1cccc(CN2CCN(CC(C)C)C(=O)C2C)c1O (stereo unspecified) | 2.02%
N#CCCCN1CCCC1Cc1ccccc1 (stereo unspecified) | -45.4%
Cc1cc(CNCCNS(C)(=O)=O)sc1Br | -4.6%
O=C(Cc1ccsc1)N1CCCC(c2cc(C(F)F)n3ncnc3n2)C1 (stereo unspecified) | -20.7%
Cc1cccc(CN(Cc2ccccn2)S(=O)(=O)N(C)C)c1 | -1.74%
CN(Cc1ccc(F)c(F)c1)C(=O)CCc1nc(-c2nnc[nH]2)no1 | -43.6%
O=C(Nc1ccnc(OC2CCOC2)c1)c1ccccc1Cl (stereo unspecified) | 8.5%

SMILES | cytotoxicity at 10 µM
CCc1nnc2n1CCN(C(=O)c1nc(-c3ccco3)sc1C)C2 | -1.19%
COc1cc(C(C)=O)ccc1OCCNCc1ccco1 | -5.05%
Cn1c(C(F)(F)F)nn(CCNC(=O)NCc2ccccc2)c1=O | -27.3%
O=C(NCCn1ccc(-c2ccccn2)n1)c1ccncc1 | -20.7%
O=C1CN(CCCNC(=O)Nc2ccccn2)CCN1 | -10.1%
O=C(CC1CCCC1)NCCS(=O)(=O)N1CCN(c2ccccc2)CC1 | -4.07%
Cc1ccc(OCCCNC(=O)C2(C)CC(=O)N3C=CC=CC3=N2)cc1 (stereo unspecified) | 0.343%
CC(C)C(=O)N1CCC2(CCCN(CCOc3ccccc3)C2)C1 (stereo unspecified) | 6.71%
CC(C)Cc1cc(C(=O)NCC2CCCN(c3ccccn3)C2)on1 (stereo unspecified) | 0.101%
Cc1ccc(CNS(=O)(=O)C=c2[nH]c(=O)n3cccc3c2=O)cc1 | 6.38%
Cc1c(-c2cc(-c3cnn(C)c3C)n(CC(=O)NC3CC3)n2)cnn1C | 9.26%
Cc1ccc(NC(=O)N2CCCN(C(N)=O)CC2)s1 | -6.58%
CC1(C)CN(CC(F)(F)F)CCN1CC(=O)NC1CC1 | 12.5%
CC(=O)N1CCCCC1c1nc(C)cc(-c2ccccc2C(=O)O)n1 (stereo unspecified) | -12.8%
Cc1ccc(C(=O)N2CCN3C[C@H](Oc4cncnc4)C[C@H]3C2)cn1 | 5.01%
CN(C)C(=O)CCCNC(=O)C(c1cccc(F)c1)N(C)C (stereo unspecified) | -25.3%
CCc1nccn1C1CCCN(C(=O)c2ccc(C(N)=O)cn2)C1 (stereo unspecified) | 1.89%
COC(=O)c1cc2c(OC)c(OC)c(OC)cc2[nH]1 | -0.555%
CN(Cc1cccnc1)C[C@H]1OC[C@@H]2CCN(c3ncccn3)C[C@@H]21 | -108%
Nc1nc2c(c(NCC(c3cccnc3)N3CCOCC3)n1)CCNC2 (stereo unspecified) | 9.03%
Cc1ccc(OCC(=O)NC2CC2)nc1 | 4.06%
Cc1cc(NCc2csc(C)n2)no1 | 9.48%
COc1ccnc(CN(C)C(=O)CSc2nnc(N)s2)c1 | 3.94%

SMILES | cytotoxicity at 10 µM
Cc1ccc(OCC(=O)NS(=O)(=O)Cc2ccccc2)cc1 | 2.07%
c1cnc2c(c1)cc([C@H]1CCCO1)n2CCN1CCOCC1 | -11.3%
CN1CCOC(CN(C(=O)Cc2ccccc2F)c2nccs2)C1 (stereo unspecified) | -11.7%
CC(C)(C)OC(=O)N1CCN(C(=O)CCn2cccn2)CC1 | -14.6%
Cc1nc(C2CCCN2C(=O)c2cc3c(s2)CCCC3)no1 (stereo unspecified) | -11.2%
Cc1ncccc1CNC1CCCN(Cc2noc(C3CC3)n2)C1 (stereo unspecified) | -1.34%
COCCn1cnnc1CCn1ccnc1-c1ccccc1Cl | -8.25%
CCC(NC(=O)C1CCN(S(C)(=O)=O)CC1)c1ccc(C)c(C)c1 (stereo unspecified) | -8.06%
O=C(C1CN(Cc2ccoc2)CC12CCOCC2)N1CCCC1 (stereo unspecified) | 11.2%
CS(=O)(=O)N1C[C@@H](F)[C@@H](OCc2nc3ccccc3o2)C1 | -4.47%
CC(c1ccc(Cl)cc1)N1CCN(CCS(N)(=O)=O)CC1 (stereo unspecified) | -1.37%
Cc1oncc1C(=O)N1CC[C@H]2[C@H]1CCN2S(C)(=O)=O | -99.4%
NS(=O)(=O)CCNC(=O)c1ccc(OCc2ccccc2)nc1 | 6.85%
CN(Cc1ccsc1)C(=O)COC(=O)c1cc(Cl)c[nH]1 | -3.73%
Cc1nc(CN2CC[C@@H]3[C@@H](CCC(=O)N3CCc3c[nH]cn3)C2)co1 | 2.62%
CNC(=O)c1ccc(CN(C)c2ccc(C(F)(F)F)cn2)cc1 | 6.71%
Cc1ccc2c(c1)CN(C(=O)C1CCCCC1)C(CN(C)C)CO2 (stereo unspecified) | 1.85%
CN(C)CCn1ccc2cc(NC(=O)NCc3ccon3)ccc21 | -2.51%
COC(=O)N1CC[C@@]2(O)CCCC[C@H]2[C@@H]1c1ccc2c(c1)OCO2 | 2.91%
